Converted amounts (≈) assume the structure as drawn. The source made the active and inactive calls. The calls are words filed in the database; no cut-off is given here.
Legend:
[1] = system: Candida albicans; assay: Antifungal activity against Candida albicans SC5314 after 24 hrs; assay type: functional; conditions: SC5314, 24 h
How it was run: (§1)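 Broth dilution MIC per NCCLS recommendations. Compounds were dissolved in DMSO in growth medium, then inoculated and incubated at 35 °C, with growth read at 24 h for C. albicans. MIC80 is the first well showing about 80% growth reduction versus the drug-free well. Values are the mean of three replicate tests.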

[2] = system: Cryptococcus neoformans; assay: Antifungal activity against Cryptococcus neoformans after 72 hrs; assay type: functional
How it was run: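 NCCLS-based broth dilution against C. neoformans. Test agents were in DMSO in growth medium, inoculated and held at 35 °C, and MIC80 was read at 72 h. MIC80 is the first well with roughly 80% less growth than the drug-free well. Each value averages three replicate tests.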

[3] = system: Aspergillus fumigatus; assay: Antifungal activity against Aspergillus fumigatus after 5 to 7 days; assay type: functional
How it was run: (§2)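 Filamentous fungi were tested by broth dilution following NCCLS recommendations. Compounds were dissolved in DMSO in growth medium, inoculated and incubated at 35 °C, with MIC80 read after 5–7 days. MIC80 is the first well with approximately 80% growth reduction relative to the drug-free well. Results are the mean of three replicates.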

[4] = system: Candida albicans; assay: Antifungal activity against Candida albicans SCY0109 after 24 hrs; assay type: functional; conditions: SCY0109, 24 h; how it was run: as §1
[5] = system: Nakaseomyces glabratus; assay: Antifungal activity against Candida glabrata after 5 to 7 days; assay type: functional
[6] = system: Pichia kudriavzevii; assay: Antifungal activity against Candida krusei after 5 to 7 days; assay type: functional
How it was run: (§3)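 MIC measured by broth dilution per NCCLS recommendations. Compounds were dissolved in DMSO in growth medium, inoculated and incubated at 35 °C. MIC80 is the first well with approximately 80% lower growth than the drug-free well. Values are the mean of three replicate tests.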

[7] = system: Trichophyton rubrum; assay: Antifungal activity against Trichophyton rubrum after 5 to 7 days; assay type: functional
How it was run: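 Broth dilution per NCCLS recommendations against an ATCC strain; compounds dissolved in DMSO in growth medium; incubated at 35 °C. MIC80 is the first well with about 80% growth reduction versus the drug-free well, read at 5–7 days for filamentous fungi. Values are the mean of three replicate tests.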

[8] = system: Candida parapsilosis; assay: Antifungal activity against Candida parapsilosis after 5 to 7 days; assay type: functional; conditions: Lodderomyces parapsilosis
[9] = system: Nannizzia gypsea; assay: Antifungal activity against Microsporum gypseum after 5 to 7 days; assay type: functional; how it was run: as §2
[10] = system: Candida tropicalis; assay: Antifungal activity against Candida tropicalis after 24 hrs; assay type: functional; how it was run: as §3
[11] = system: Candida albicans; assay: Antifungal activity against Candida albicans SC5314 infected in ICR mouse assessed as increase in host survival at 1 mg/kg, po qd for 7 days starting from 2 hrs post infection measured up to 20 days; assay type: functional, organism-based
How it was run: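 Male ICR mice (18–22 g, ten per group) were immunosuppressed with intraperitoneal cyclophosphamide 100 mg/kg once daily for 3 days. They were then infected with 0.4 ml of […] C. albicans SC5314. Oral dosing in 0.5% carboxymethylcellulose suspension began 2 h post-infection, with vehicle-only controls. Read-out was mean survival days over 20 days.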

SMILES	MIC80 [1] [mg/L]	MIC80 [2] [mg/L]	MIC80 [3] [mg/L]	also measured
COCCCN[C@H](C)[C@](O)(Cn1cncn1)c1ccc(F)cc1F	0.25 (≈ 0.734 µM)	0.5 (≈ 1.47 µM)	2 (≈ 5.88 µM)	–
CCCN[C@H](C)[C@](O)(Cn1cncn1)c1ccc(F)cc1F	0.125 (≈ 0.403 µM)	0.0625 (≈ 0.201 µM)	8 (≈ 25.8 µM)	–
C[C@@H](n1cc(-c2cccs2)nn1)[C@](O)(Cn1cncn1)c1ccc(F)cc1F	0.0625 (≈ 0.155 µM)	0.0625 (≈ 0.155 µM)	16 (≈ 39.8 µM)	–
C[C@@H](n1cc(-c2ccncc2)nn1)[C@](O)(Cn1cncn1)c1ccc(F)cc1F	1 (≈ 2.52 µM)	1 (≈ 2.52 µM)	> 64	–
C[C@@H](NCC1CC1)[C@](O)(Cn1cncn1)c1ccc(F)cc1F	0.125 (≈ 0.388 µM)	0.125 (≈ 0.388 µM)	8 (≈ 24.8 µM)	–
OC(Cn1cncn1)(Cn1cncn1)c1ccc(F)cc1F [FLUCONAZOLE]	1 (≈ 3.27 µM)	2 (≈ 6.53 µM)	> 64	MIC80 [4]: 0.25 mg/L (≈ 0.816 µM); MIC80 [5]: 1 mg/L (≈ 3.27 µM); MIC80 [6]: 32 mg/L (≈ 104 µM); MIC80 [7]: 1 mg/L (≈ 3.27 µM); MIC80 [8]: 0.5 mg/L (≈ 1.63 µM); MIC80 [9]: 8 mg/L (≈ 26.1 µM); MIC80 [10]: 32 mg/L (≈ 104 µM); Activity [11]: Active
C[C@@H](NC1CCCCC1)[C@](O)(Cn1cncn1)c1ccc(F)cc1F	0.5 (≈ 1.43 µM)	0.5 (≈ 1.43 µM)	8 (≈ 22.8 µM)	–
C[C@@H](N(C)C1CC1)[C@](O)(Cn1cncn1)c1ccc(F)cc1F	0.125 (≈ 0.388 µM)	0.125 (≈ 0.388 µM)	8 (≈ 24.8 µM)	–
C[C@@H](NCc1ccc(Br)cc1)[C@](O)(Cn1cncn1)c1ccc(F)cc1F	0.0156 (≈ 0.0357 µM)	0.125 (≈ 0.286 µM)	0.5 (≈ 1.14 µM)	–
CCCCCN[C@H](C)[C@](O)(Cn1cncn1)c1ccc(F)cc1F	0.125 (≈ 0.369 µM)	0.125 (≈ 0.369 µM)	4 (≈ 11.8 µM)	–
C[C@@H](c1ncncc1F)[C@](O)(Cn1cncn1)c1ccc(F)cc1F [VORICONAZOLE]	0.0312 (≈ 0.0895 µM)	0.0312 (≈ 0.0895 µM)	0.25 (≈ 0.716 µM)	MIC80 [4]: 0.0156 mg/L (≈ 0.0447 µM); MIC80 [5]: 0.0312 mg/L (≈ 0.0895 µM); MIC80 [6]: 0.25 mg/L (≈ 0.716 µM); MIC80 [7]: 0.125 mg/L (≈ 0.358 µM); MIC80 [8]: 0.0312 mg/L (≈ 0.0895 µM); MIC80 [9]: 0.25 mg/L (≈ 0.716 µM); MIC80 [10]: 0.25 mg/L (≈ 0.716 µM)
CCN(C1CC1)[C@H](C)[C@](O)(Cn1cncn1)c1ccc(F)cc1F	1 (≈ 2.97 µM)	1 (≈ 2.97 µM)	> 64	–
C[C@@H](n1cc(-c2cccc(N)c2)nn1)[C@](O)(Cn1cncn1)c1ccc(F)cc1F	0.5 (≈ 1.22 µM)	1 (≈ 2.43 µM)	> 64	–
C[C@@H](n1cc(-c2ccc(F)cc2)nn1)[C@](O)(Cn1cncn1)c1ccc(F)cc1F	0.0625 (≈ 0.151 µM)	0.0625 (≈ 0.151 µM)	32 (≈ 77.2 µM)	–
CCc1ccc(-c2cn([C@H](C)[C@](O)(Cn3cncn3)c3ccc(F)cc3F)nn2)cc1	0.5 (≈ 1.18 µM)	0.5 (≈ 1.18 µM)	> 64	–
C[C@@H](NCc1ccccc1)[C@](O)(Cn1cncn1)c1ccc(F)cc1F	0.0312 (≈ 0.0872 µM)	0.125 (≈ 0.349 µM)	1 (≈ 2.79 µM)	–
C[C@@H](n1cc(-c2ccc(Br)cc2)nn1)[C@](O)(Cn1cncn1)c1ccc(F)cc1F	0.25 (≈ 0.526 µM)	0.25 (≈ 0.526 µM)	> 64	–
CCC(C)N[C@H](C)[C@](O)(Cn1cncn1)c1ccc(F)cc1F (stereo not given in full)	0.125 (≈ 0.385 µM)	0.125 (≈ 0.385 µM)	4 (≈ 12.3 µM)	–
C[C@@H](N=[N+]=[N-])[C@](O)(Cn1cncn1)c1ccc(F)cc1F	0.0156 (≈ 0.053 µM)	0.0625 (≈ 0.212 µM)	8 (≈ 27.2 µM)	–
C[C@@H](n1cc(-c2cccnc2)nn1)[C@](O)(Cn1cncn1)c1ccc(F)cc1F	0.5 (≈ 1.26 µM)	1 (≈ 2.52 µM)	> 64	–
C[C@@H](N1CCOCC1)[C@](O)(Cn1cncn1)c1ccc(F)cc1F	0.0312 (≈ 0.0924 µM)	0.0156 (≈ 0.0461 µM)	0.125 (≈ 0.369 µM)	MIC80 [4]: 0.0156 mg/L (≈ 0.0461 µM); MIC80 [5]: 0.0312 mg/L (≈ 0.0924 µM); MIC80 [6]: 0.5 mg/L (≈ 1.48 µM); MIC80 [7]: 0.0625 mg/L (≈ 0.185 µM); MIC80 [8]: 0.0625 mg/L (≈ 0.185 µM); MIC80 [9]: 0.0625 mg/L (≈ 0.185 µM); MIC80 [10]: 0.5 mg/L (≈ 1.48 µM); Activity [11]: Active
C[C@@H](n1cc(-c2ccccc2F)nn1)[C@](O)(Cn1cncn1)c1ccc(F)cc1F	0.125 (≈ 0.302 µM)	0.125 (≈ 0.302 µM)	32 (≈ 77.2 µM)	–
C[C@@H](N(Cc1ccc(Cl)cc1)C1CC1)[C@](O)(Cn1cncn1)c1ccc(F)cc1F	8 (≈ 18.5 µM)	4 (≈ 9.24 µM)	> 64	–

SMILES	MIC80 [1] [mg/L]	MIC80 [2] [mg/L]	MIC80 [3] [mg/L]	also measured
CCN[C@H](C)[C@](O)(Cn1cncn1)c1ccc(F)cc1F	0.5 (≈ 1.69 µM)	0.5 (≈ 1.69 µM)	32 (≈ 108 µM)	–
C[C@@H](n1cc(C2CC2)nn1)[C@](O)(Cn1cncn1)c1ccc(F)cc1F	0.0625 (≈ 0.173 µM)	0.0625 (≈ 0.173 µM)	32 (≈ 88.8 µM)	–
CCN1CCN([C@H](C)[C@](O)(Cn2cncn2)c2ccc(F)cc2F)CC1	2 (≈ 5.47 µM)	2 (≈ 5.47 µM)	64 (≈ 175 µM)	–
C[C@@H](n1cc(-c2ccccc2Cl)nn1)[C@](O)(Cn1cncn1)c1ccc(F)cc1F	0.0156 (≈ 0.0362 µM)	0.0156 (≈ 0.0362 µM)	16 (≈ 37.1 µM)	–
Cc1ccc(-c2cn([C@H](C)[C@](O)(Cn3cncn3)c3ccc(F)cc3F)nn2)cc1	0.125 (≈ 0.305 µM)	0.0625 (≈ 0.152 µM)	> 64	–
COc1ccc(-c2cn([C@H](C)[C@](O)(Cn3cncn3)c3ccc(F)cc3F)nn2)cc1	0.125 (≈ 0.293 µM)	0.0625 (≈ 0.147 µM)	> 64	–
C[C@@H](n1cc(-c2cccc(Cl)c2)nn1)[C@](O)(Cn1cncn1)c1ccc(F)cc1F	0.0625 (≈ 0.145 µM)	0.0625 (≈ 0.145 µM)	> 64	–
C[C@@H](N(Cc1ccccc1)C1CC1)[C@](O)(Cn1cncn1)c1ccc(F)cc1F	8 (≈ 20.1 µM)	8 (≈ 20.1 µM)	8 (≈ 20.1 µM)	–
C[C@@H](n1cc(-c2ccc(N)cc2)nn1)[C@](O)(Cn1cncn1)c1ccc(F)cc1F	0.5 (≈ 1.22 µM)	0.5 (≈ 1.22 µM)	> 64	–
C[C@@H](NC1CC1)[C@](O)(Cn1cncn1)c1ccc(F)cc1F	0.0156 (≈ 0.0506 µM)	0.0156 (≈ 0.0506 µM)	1 (≈ 3.24 µM)	MIC80 [4]: 0.0078 mg/L (≈ 0.0253 µM); MIC80 [5]: 0.0156 mg/L (≈ 0.0506 µM); MIC80 [6]: 0.5 mg/L (≈ 1.62 µM); MIC80 [7]: 0.0625 mg/L (≈ 0.203 µM); MIC80 [8]: 0.25 mg/L (≈ 0.811 µM); MIC80 [9]: 0.125 mg/L (≈ 0.405 µM); MIC80 [10]: 0.5 mg/L (≈ 1.62 µM)
CC(C)N[C@H](C)[C@](O)(Cn1cncn1)c1ccc(F)cc1F	0.25 (≈ 0.806 µM)	0.25 (≈ 0.806 µM)	16 (≈ 51.6 µM)	–
CCCCN[C@H](C)[C@](O)(Cn1cncn1)c1ccc(F)cc1F	0.125 (≈ 0.385 µM)	0.125 (≈ 0.385 µM)	8 (≈ 24.7 µM)	–
C[C@@H](n1cc(-c2cccc(F)c2)nn1)[C@](O)(Cn1cncn1)c1ccc(F)cc1F	0.25 (≈ 0.603 µM)	0.0625 (≈ 0.151 µM)	> 64	–
C[C@@H](n1cc(-c2cccc(Br)c2)nn1)[C@](O)(Cn1cncn1)c1ccc(F)cc1F	0.5 (≈ 1.05 µM)	1 (≈ 2.1 µM)	> 64	–
C[C@@H](n1cc(-c2ccccc2)nn1)[C@](O)(Cn1cncn1)c1ccc(F)cc1F	0.125 (≈ 0.315 µM)	0.0625 (≈ 0.158 µM)	16 (≈ 40.4 µM)	–
C[C@@H](n1cc(-c2ccsc2)nn1)[C@](O)(Cn1cncn1)c1ccc(F)cc1F	0.0625 (≈ 0.155 µM)	0.0625 (≈ 0.155 µM)	4 (≈ 9.94 µM)	–
C[C@@H](n1cc(-c2ccc(Cl)cc2)nn1)[C@](O)(Cn1cncn1)c1ccc(F)cc1F	0.125 (≈ 0.29 µM)	0.0156 (≈ 0.0362 µM)	32 (≈ 74.3 µM)	–
C[C@@H](N1CCCC1)[C@](O)(Cn1cncn1)c1ccc(F)cc1F	0.125 (≈ 0.388 µM)	0.125 (≈ 0.388 µM)	1 (≈ 3.1 µM)	–
CCCCc1ccc(-c2cn([C@H](C)[C@](O)(Cn3cncn3)c3ccc(F)cc3F)nn2)cc1	4 (≈ 8.84 µM)	8 (≈ 17.7 µM)	> 64	–
Cc1ccc(CN(C2CC2)[C@H](C)[C@](O)(Cn2cncn2)c2ccc(F)cc2F)cc1	8 (≈ 19.4 µM)	5 (≈ 12.1 µM)	> 64	–
CCCN(C1CC1)[C@H](C)[C@](O)(Cn1cncn1)c1ccc(F)cc1F	1 (≈ 2.85 µM)	2 (≈ 5.71 µM)	8 (≈ 22.8 µM)	–
C[C@@H](n1cc(CN)nn1)[C@](O)(Cn1cncn1)c1ccc(F)cc1F	0.25 (≈ 0.716 µM)	0.25 (≈ 0.716 µM)	> 64	–

Reference: ChEMBL document CHEMBL4138173, “Molecular docking, design, synthesis and antifungal activity study of novel triazole derivatives” (2018)
